Calls of active or inactive are those of the source. No cut-off for these calls is given here.
Columns and labels:
[1] = molecular target: Serine/threonine-protein kinase/endoribonuclease IRE1 (Homo sapiens) (UniProt O75460); assay: Inhibition of recombinant human IRE1 (465 to end residues) at 1 uM using myelin basic protein as substrate measured after 40 mins in presence of [gamma33P]ATP by scintillation counting method relative to control
[2] = molecular target: Cyclin-dependent kinase 5/CDK5 activator 1 (Homo sapiens) (UniProt Q00535+Q15078); assay: Inhibition of recombinant full-length human CDK5/p35 at 1 uM using Histone H1 as substrate measured after 40 mins in presence of [gamma33P]ATP by scintillation counting method relative to control; format: protein-complex assay
[3] = Half life in human liver microsomes at 2 uM in presence of NADPH measured up to 1 hr by HPLC analysis; format: ADME, Microsome
In short: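 Compound at 2 μM incubated at 37 °C with liver microsomes (1 mg/mL), 3 mM MgCl2 and 0.1 M phosphate buffer pH 7.4; 5 min preincubation, then started with 3 mM NADPH. Aliquots (n = 3) at 0, 10, 20, 30, 45, 60 min quenched with ice-cold acetonitrile, centrifuged, supernatant by HPLC. t1/2 from linear-regression kinetic constant k.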

[4] = molecular target: MAP kinase-interacting serine/threonine-protein kinase 2 (Homo sapiens) (UniProt Q9HBH9); assay: Inhibition of recombinant full-length human Mnk2 at 1 uM using myelin basic protein as substrate measured after 40 mins in presence of [gamma33P]ATP by scintillation counting method relative to control
Chain of MAP kinase-interacting serine/threonine-protein kinase 2 (Homo sapiens) (Q9HBH9 whole entry, looked up): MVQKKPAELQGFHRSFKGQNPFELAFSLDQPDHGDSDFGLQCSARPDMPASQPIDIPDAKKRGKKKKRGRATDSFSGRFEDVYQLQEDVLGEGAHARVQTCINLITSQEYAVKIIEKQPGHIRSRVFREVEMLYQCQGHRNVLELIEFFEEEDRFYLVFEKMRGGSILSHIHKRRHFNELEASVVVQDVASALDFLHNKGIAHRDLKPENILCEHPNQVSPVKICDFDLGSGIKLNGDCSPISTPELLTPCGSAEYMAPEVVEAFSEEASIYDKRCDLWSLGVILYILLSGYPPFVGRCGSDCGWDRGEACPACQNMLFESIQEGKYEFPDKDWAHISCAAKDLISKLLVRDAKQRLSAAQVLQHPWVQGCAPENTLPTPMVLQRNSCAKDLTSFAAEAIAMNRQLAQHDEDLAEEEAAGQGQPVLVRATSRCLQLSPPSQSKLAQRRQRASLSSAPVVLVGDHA

[5] = tested on: Platelet-derived growth factor receptor alpha (Homo sapiens), P16234 [D842V]; assay: Inhibition of recombinant human PDGFRalpha (550 to end residues) D842V mutant at 1 uM using GGMEDIYFEFMGGKKK as substrate measured after 40 mins in presence of [gamma33P]ATP by scintillation counting method relative to control
[6] = molecular target: Bone morphogenetic protein receptor type-1B (Homo sapiens) (UniProt O00238); assay: Inhibition of recombinant human ALK6 (148 to end residues) at 1 uM using casein as substrate measured after 40 mins in presence of [gamma33P]ATP by scintillation counting method relative to control
Chain of Bone morphogenetic protein receptor type-1B (Homo sapiens) (O00238 whole entry): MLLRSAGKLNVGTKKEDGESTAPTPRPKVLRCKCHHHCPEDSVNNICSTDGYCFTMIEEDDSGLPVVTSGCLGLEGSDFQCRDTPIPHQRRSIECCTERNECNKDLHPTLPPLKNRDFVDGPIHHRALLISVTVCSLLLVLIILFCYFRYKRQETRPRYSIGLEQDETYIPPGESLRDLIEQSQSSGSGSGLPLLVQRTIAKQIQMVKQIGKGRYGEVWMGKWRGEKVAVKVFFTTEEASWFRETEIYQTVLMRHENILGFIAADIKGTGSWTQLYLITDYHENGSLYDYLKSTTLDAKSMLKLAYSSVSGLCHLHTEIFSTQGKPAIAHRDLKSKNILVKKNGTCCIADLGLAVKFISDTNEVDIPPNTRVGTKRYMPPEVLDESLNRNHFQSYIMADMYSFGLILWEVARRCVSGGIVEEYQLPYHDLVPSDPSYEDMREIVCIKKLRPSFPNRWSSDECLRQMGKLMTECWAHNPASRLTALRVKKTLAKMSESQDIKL

[7] = tested on: A549; assay: Induction of cell cycle arrest in human A549 cells assessed as accumulation at G2/M phase after 24 hrs by propidium iodide/RNase staining based flow cytometric analysis; format: functional
In short: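 A549 and H1299 plated at 5×10^5 cells/mL in 6-well plates, treated after adherence for 24 h. Washed with PBS, fixed overnight in ice-cold 75% ethanol, stained with propidium iodide plus RNase A for 30 min at 37 °C, analysed by flow cytometry for phase distribution. Means ± SD, three independent experiments.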

[8] = molecular target: Macrophage-stimulating protein receptor (Homo sapiens) (UniProt Q04912); assay: Inhibition of human Ron (983 to end residues) at 1 uM using GGMEDIYFEFMGGKKK as substrate measured after 40 mins in presence of [gamma33P]ATP by scintillation counting method relative to control
Chain of Macrophage-stimulating protein receptor (Homo sapiens) (Q04912 25-304 limits assumed): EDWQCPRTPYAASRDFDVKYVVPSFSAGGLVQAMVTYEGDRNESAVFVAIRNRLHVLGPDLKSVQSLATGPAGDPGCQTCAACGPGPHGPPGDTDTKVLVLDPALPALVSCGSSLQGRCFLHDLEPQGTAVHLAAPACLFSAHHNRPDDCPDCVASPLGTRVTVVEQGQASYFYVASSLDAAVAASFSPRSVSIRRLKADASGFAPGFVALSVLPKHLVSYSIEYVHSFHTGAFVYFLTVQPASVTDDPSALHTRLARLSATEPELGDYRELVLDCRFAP
Chain of Macrophage-stimulating protein receptor (Homo sapiens) (Q04912 310-1400 limits assumed): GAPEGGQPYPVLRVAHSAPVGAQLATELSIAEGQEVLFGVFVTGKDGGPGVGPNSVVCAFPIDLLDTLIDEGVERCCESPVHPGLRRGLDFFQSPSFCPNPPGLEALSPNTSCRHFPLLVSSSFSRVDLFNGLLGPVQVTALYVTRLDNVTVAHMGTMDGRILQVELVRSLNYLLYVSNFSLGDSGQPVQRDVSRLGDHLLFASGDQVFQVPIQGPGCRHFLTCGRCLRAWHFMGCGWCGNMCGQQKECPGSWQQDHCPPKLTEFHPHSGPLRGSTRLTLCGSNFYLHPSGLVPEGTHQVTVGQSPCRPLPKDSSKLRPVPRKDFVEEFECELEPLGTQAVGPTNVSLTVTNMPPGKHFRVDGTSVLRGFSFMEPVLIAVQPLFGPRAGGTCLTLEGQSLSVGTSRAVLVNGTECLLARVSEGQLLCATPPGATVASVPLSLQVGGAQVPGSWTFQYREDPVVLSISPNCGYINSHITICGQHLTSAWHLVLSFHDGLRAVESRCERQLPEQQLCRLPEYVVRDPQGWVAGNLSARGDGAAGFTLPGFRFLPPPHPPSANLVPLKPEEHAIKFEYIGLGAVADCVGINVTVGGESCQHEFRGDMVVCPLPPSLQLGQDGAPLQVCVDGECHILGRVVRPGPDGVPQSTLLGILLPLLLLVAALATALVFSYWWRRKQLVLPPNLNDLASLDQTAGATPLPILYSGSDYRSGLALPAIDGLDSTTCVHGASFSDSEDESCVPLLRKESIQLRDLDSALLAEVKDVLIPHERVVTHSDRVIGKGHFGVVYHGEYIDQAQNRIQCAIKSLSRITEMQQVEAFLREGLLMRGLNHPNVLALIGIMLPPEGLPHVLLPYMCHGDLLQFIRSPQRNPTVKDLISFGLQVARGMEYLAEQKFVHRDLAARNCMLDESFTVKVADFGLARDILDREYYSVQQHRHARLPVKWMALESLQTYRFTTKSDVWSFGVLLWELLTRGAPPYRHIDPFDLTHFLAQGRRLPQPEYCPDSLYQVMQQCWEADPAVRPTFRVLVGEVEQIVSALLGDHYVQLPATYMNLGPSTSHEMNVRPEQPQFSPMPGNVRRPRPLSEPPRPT
In short: (§1)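 Percent inhibition of kinase activity at a single compound concentration, measured by the outsourced Eurofins KinaseProfiler panel. Values are the mean of two independent experiments.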

[9] = molecular target: Homeodomain-interacting protein kinase 4 (Homo sapiens) (UniProt Q8NE63); assay: Inhibition of recombinant full-length human HIPK4 at 1 uM using RRRFRPASPLRGPPK as substrate measured after 40 mins in presence of [gamma33P]ATP by scintillation counting method relative to control
Chain of Homeodomain-interacting protein kinase 4 (Homo sapiens) (Q8NE63 whole entry, the tested form may be a part): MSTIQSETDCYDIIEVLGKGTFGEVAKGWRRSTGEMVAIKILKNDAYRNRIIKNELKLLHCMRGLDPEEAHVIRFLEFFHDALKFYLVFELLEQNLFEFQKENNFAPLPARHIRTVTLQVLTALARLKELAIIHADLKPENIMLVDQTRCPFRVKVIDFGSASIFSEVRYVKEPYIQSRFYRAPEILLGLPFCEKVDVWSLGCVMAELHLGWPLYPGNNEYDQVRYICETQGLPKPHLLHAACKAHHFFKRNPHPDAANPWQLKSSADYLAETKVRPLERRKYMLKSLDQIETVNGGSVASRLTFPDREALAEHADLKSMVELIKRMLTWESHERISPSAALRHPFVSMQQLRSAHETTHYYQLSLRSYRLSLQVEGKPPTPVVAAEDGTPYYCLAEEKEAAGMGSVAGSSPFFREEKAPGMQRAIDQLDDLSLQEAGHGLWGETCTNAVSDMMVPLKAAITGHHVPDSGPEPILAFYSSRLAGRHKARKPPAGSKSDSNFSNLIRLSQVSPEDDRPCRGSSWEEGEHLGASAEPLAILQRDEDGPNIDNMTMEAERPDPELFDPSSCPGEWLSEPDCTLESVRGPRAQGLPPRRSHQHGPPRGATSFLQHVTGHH

[10] = molecular target: Ephrin type-A receptor 7 (Homo sapiens) (UniProt Q15375); assay: Inhibition of recombinant human EphA7 (613 to 909 residues) at 1 uM using KTFCGTPEYLAPEVRREPRILSEEEQEMFRDFDYIADWC as substrate measured after 40 mins in presence of [gamma33P]ATP by scintillation counting method relative to control
Chain of Ephrin type-A receptor 7 (Homo sapiens) (Q15375 28-998 limits assumed): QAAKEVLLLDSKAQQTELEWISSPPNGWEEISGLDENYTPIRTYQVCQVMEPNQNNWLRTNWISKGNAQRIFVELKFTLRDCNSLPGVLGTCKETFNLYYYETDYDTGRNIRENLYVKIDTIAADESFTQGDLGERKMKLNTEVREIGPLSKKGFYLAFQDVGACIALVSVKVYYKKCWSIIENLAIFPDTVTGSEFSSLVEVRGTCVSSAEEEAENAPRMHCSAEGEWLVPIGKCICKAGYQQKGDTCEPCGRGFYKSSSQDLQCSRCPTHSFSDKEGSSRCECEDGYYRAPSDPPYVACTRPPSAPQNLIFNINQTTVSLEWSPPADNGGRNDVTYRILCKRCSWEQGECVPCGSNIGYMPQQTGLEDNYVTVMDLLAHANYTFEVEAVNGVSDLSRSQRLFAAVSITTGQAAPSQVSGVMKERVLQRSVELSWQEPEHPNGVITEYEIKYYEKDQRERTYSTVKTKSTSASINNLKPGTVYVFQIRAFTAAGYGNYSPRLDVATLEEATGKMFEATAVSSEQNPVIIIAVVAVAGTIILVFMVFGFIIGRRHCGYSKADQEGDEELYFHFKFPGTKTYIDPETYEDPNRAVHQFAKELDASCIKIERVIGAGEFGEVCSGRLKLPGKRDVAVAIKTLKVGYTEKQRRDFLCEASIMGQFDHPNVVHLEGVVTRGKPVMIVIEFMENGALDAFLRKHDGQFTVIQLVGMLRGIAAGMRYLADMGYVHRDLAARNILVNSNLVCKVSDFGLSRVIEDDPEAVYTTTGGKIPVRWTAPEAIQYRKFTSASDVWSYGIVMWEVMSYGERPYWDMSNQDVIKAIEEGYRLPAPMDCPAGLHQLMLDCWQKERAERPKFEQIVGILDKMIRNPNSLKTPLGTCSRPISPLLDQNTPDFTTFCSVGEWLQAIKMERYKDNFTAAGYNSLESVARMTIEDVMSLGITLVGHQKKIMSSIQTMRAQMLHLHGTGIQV

[11] = molecular target: [Pyruvate dehydrogenase (acetyl-transferring)] kinase isozyme 2, mitochondrial (Homo sapiens) (UniProt Q15119); assay: Inhibition of human PDHK2 at 1 uM by radiometric method relative to control; in short: as §1
[12] = molecular target: [Pyruvate dehydrogenase (acetyl-transferring)] kinase isozyme 4, mitochondrial (Homo sapiens) (UniProt Q16654); assay: Inhibition of recombinant full-length human PDHK4 at 1 uM using KKKYHGHSMSDPGVSYRT as substrate measured after 40 mins in presence of [gamma33P]ATP by scintillation counting method relative to control
Chain of [Pyruvate dehydrogenase (acetyl-transferring)] kinase isozyme 4, mitochondrial (Homo sapiens) (Q16654 whole entry, looked up): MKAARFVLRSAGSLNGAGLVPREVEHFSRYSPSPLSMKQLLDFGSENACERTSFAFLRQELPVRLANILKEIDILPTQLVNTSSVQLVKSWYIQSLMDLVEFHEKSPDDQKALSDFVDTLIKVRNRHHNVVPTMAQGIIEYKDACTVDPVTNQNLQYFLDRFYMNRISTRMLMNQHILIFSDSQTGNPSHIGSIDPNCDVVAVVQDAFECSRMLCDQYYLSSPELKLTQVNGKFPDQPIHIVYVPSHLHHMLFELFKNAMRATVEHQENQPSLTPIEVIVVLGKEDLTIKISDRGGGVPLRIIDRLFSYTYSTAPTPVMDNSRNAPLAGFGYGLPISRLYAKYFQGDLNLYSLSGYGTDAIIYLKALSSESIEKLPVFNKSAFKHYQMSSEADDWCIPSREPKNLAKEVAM

[13] = molecular target: PI3K p110 beta/p85 alpha (Homo sapiens) (UniProt P27986+P42338); assay: Inhibition of recombinant full-length human PI3K p110beta/p85alpha at 1 uM using phosphatidylinositol-4, 5-bisphosphate as substrate measured after 40 mins by fluorescence assay relative to control; format: protein-complex assay
[14] = molecular target: Serine/threonine-protein kinase B-raf (Homo sapiens) (UniProt P15056); assay: Inhibition of recombinant human BRAF (416 to end residues) at 1 uM using myelin basic protein as substrate measured after 40 mins in presence of [gamma33P]ATP by scintillation counting method relative to control
[15] = tested on: NCI-H1299; assay: Antiproliferative activity against human H1299 cells assessed as inhibition of cell viability at 10 uM after 72 hrs by CCK-8 assay relative to control; format: functional; conditions: NCI-H1299, 72 h
In short: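 Single-concentration viability screen using CCK-8. Cells were seeded at 3000/well and treated for 72 h. A450 read after 1-4 h with reagent. Percent inhibition calculated against untreated control and blank wells as (Ac−As)/(Ac−Ab)×100%.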

[16] = tested on: HCC827; assay: Antiproliferative activity against human HCC827 cells assessed as inhibition of cell viability after 72 hrs by CCK-8 assay; format: functional, cell-based; conditions: HCC827, 72 h
In short: (§2)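 Cells kept at 37 °C, 5% CO2 in DMEM or RPMI-1640 with 10% FBS and 1% penicillin/streptomycin, then seeded at 3000 cells/well (adherent) or 10,000 cells/well (suspension). Exposed to a range of concentrations for 72 h. CCK-8 added for 1-4 h before reading A450. […] Three independent experiments.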

[17] = tested on: NCI-H1299; assay: Downregulation of KLF4 in human H1299 cells at 0.25 to 1 uM by Western blot analysis; format: functional, cell-based
[18] = molecular target: G protein-coupled receptor kinase 5 (Homo sapiens) (UniProt P34947); assay: Inhibition of recombinant full-length human GRK5 at 1 uM using casein as substrate measured after 40 mins in presence of [gamma33P]ATP by scintillation counting method relative to control
Chain of G protein-coupled receptor kinase 5 (Homo sapiens) (P34947 whole entry, looked up): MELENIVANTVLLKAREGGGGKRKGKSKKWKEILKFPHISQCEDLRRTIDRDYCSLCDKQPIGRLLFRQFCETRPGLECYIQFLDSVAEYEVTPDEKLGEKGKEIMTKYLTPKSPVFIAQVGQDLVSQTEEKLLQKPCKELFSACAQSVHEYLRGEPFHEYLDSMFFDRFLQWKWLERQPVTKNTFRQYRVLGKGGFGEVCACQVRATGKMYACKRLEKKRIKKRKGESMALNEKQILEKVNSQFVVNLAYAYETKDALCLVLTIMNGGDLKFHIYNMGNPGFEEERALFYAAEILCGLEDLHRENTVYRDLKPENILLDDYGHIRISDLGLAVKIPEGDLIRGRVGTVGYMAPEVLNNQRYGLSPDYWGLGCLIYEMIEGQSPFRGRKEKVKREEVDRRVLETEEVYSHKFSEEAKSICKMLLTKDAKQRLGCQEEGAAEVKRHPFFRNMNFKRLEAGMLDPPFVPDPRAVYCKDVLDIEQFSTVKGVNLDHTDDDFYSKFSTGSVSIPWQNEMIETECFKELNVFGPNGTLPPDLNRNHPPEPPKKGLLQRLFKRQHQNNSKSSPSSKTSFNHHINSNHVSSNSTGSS

[19] = tested on: NCI-H1299; assay: Inhibition of colony formation in human H1299 cells after 12 days by crystal violet staining based assay; format: functional, cell-based
In short: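 Cells exposed to compound, then washed, trypsinized and reseeded at 300 cells per well in 6-well plates. Colonies grew 10-14 days (legend: 12 days), were fixed in methanol 30 min, stained overnight with 0.5% crystal violet and imaged.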

[20] = tested on: NCI-H1299; assay: Inhibition of tumorsphere formation in human H1299 cells after 2 weeks by microscopic analysis; format: functional, cell-based
[21] = tested on: Serine/threonine-protein kinase D1 (Homo sapiens), Q15139 [UNDEFINED MUTATION]; assay: Inhibition of recombinant full-length human PKCmu R135A mutant at 1 uM using KKLNRTLSVA as substrate measured after 40 mins in presence of [gamma33P]ATP by scintillation counting method relative to control
[22] = tested on: A549; assay: Antiproliferative activity against human A549 cells assessed as inhibition of cell viability after 72 hrs by CCK-8 assay; format: functional, cell-based; conditions: A549, 72 h; in short: as §2

With `CN(C)C(=O)c1cc2cnc(Nc3ccc(NC(=O)CCCCCCCN=C=S)cc3)nc2n1C1CCCC1` the inhibition [1] was 29%, the inhibition [2] was 59% and the half-life at 2 µM [3] was 33 min. For the same molecule, the inhibition [4] was 68%, the inhibition [5] was 44% and the inhibition [6] was -1%. For the same molecule, the Activity [7] was “Dose-dependent effect”, the inhibition [8] was 72% and the inhibition [9] was 19%. The inhibition [10] was 6%, the inhibition [11] was -10% and the inhibition [12] was -3%. For the same molecule, the inhibition [13] was 5%, the inhibition [14] was 34% and the inhibition at 10 µM [15] was 98.7%. The IC50 [16] was 1070 nM, the Activity [17] was “Active” and the inhibition [18] was -2%. The inhibition [19] was “Dose-dependent effect”, the inhibition [20] was “Dose-dependent effect” and the inhibition [21] was 3%. The IC50 [22] was 450 nM.

— ChEMBL document CHEMBL4376814, “Novel cyclin-dependent kinase 9 (CDK9) inhibitor with suppression of cancer stemness activity against non-small-cell lung cancer” (Eur J Med Chem, 2019)
